Legend:
Parameters in all cases: scale not given: the % may be the effect or the level left
HepG2 = test: Cytotoxicity against human HepG2 cells assessed as reduction in cell growth at 10 umol/ml after 24 hrs by MTT assay relative to control; format: functional
Summary of the method: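 HepG2 grown in RPMI-1640 with 10% FCS. Cells taken at ~80% confluence, seeded 3×10³/well, incubated overnight at 37 °C, 5% CO₂. Compound exposure 24 h. Then PBS wash and MTT (0.5 mg/ml) for 4 h. Crystals dissolved in DMSO, OD read at 570 nm (reference 690 nm). Reported as % reduction in cell growth versus untreated control.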

Hepatovirus A [1] = test: Antiviral activity against HAV MBB in human HepG2 cells assessed as reduction in viral titer at 10 ug/ml by plaque reduction assay; format: functional, Human hepatitis A virus Hu/Northern Africa/MBB/1978
Summary of the method: (§1)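 HAV pre-mixed with compound (10 or 20 µg/10⁵ cells; virus at 10⁴ PFU/ml final), held overnight at 4 °C. Mixture inoculated onto HepG2 monolayers grown 2 days at 37 °C, then 1 h contact. Overlay of MEM with 1% agarose, incubated at 37 °C until plaques formed. Formalin-fixed, crystal violet-stained. Plaques counted; % reduction calculated against untreated virus control.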

Hepatovirus A [2] = test: Antiviral activity against HAV MBB in human HepG2 cells assessed as reduction in viral titer at 20 ug/ml by plaque reduction assay; format: functional, Human hepatitis A virus Hu/Northern Africa/MBB/1978; summary of the method: as §1

Structure (SMILES) | Activity (HepG2) | Activity (Hepatovirus A [1]) | Activity (Hepatovirus A [2])
CCOC(=O)CNC1=CC(=O)CC(C)(C)C1 | 50% | 5.6% | 15%
CC1(C)CC(=O)C=C(NCc2nnc(Nc3ccccc3)s2)C1 | – | 45.2% | 49%
CC1(C)CC(=O)C=C(NCC(=O)NNC(=S)Nc2ccccc2)C1 | 54.84% | 18.8% | 39.6%
CC1(C)CC(=O)C=C(NCC(=O)N/N=C\c2ccc([N+](=O)[O-])cc2)C1 | – | 39.6% | 43.3%
CCOC(=O)CN1C2=C(C(=O)CC(C)(C)C2)C(c2ccc(Br)cc2)C2=C1CC(C)(C)CC2=O | 49.17% | 47.1% | 52.8%
CCOC(=O)CN1C2=C(C(=O)CC(C)(C)C2)C(c2ccccc2)C2=C1CC(C)(C)CC2=O | 3.32% | 37.7% | 60.3%
CCOC(=O)CN1C2=C(C(=O)CC(C)(C)C2)C(c2ccc(OC)cc2)C2=C1CC(C)(C)CC2=O | 37.99% | 24.5% | 45.2%
CC1(C)CC(=O)C=C(NCC(=O)N/N=C\c2ccccc2)C1 | – | 56.6% | 58.4%
COc1ccc(/C=N\NC(=O)CNC2=CC(=O)CC(C)(C)C2)cc1 | 16.99% | 24.5% | 36.2%
CCOC(=O)CN1C2=C(C(=O)CC(C)(C)C2)C(c2ccc(O)cc2)C2=C1CC(C)(C)CC2=O | 54.7% | 30.1% | 48.1%
CC1(C)CC(=O)C=C(NCC(=O)N/N=C\c2ccc(Br)cc2)C1 | 40.06% | 43.3% | 27.3%
CC1(C)CC(=O)C=C(NCC(=O)NN)C1 | 57.4% | 33.9% | 34.9%
CC1(C)CC(=O)C=C(NCC(=O)N/N=C\c2ccc(Cl)cc2)C1 | – | 57.5% | 60.3%
CC1(C)CC(=O)C=C(NCC(=O)NNC(=O)NCCCl)C1 | 58.29% | 42.4% | 40.5%
NC12CC3CC(CC(C3)C1)C2 [AMANTADINE] | – | 30.1% | 45.2%
CC1(C)CC(=O)C=C(NCc2nnc(S)n2-c2ccccc2)C1 | 35.64% | 28.3% | 30.1%
CCOC(=O)CN1C2=C(C(=O)CC(C)(C)C2)C(c2ccc(Cl)cc2)C2=C1CC(C)(C)CC2=O | 54.14% | 30.1% | 47.1%
CC1(C)CC(=O)C=C(NCC(=O)N/N=C\c2ccc(O)cc2)C1 | 40.32% | 9.4% | 15%

From ChEMBL document CHEMBL1153617, “Synthesis of new acridines and hydrazones derived from cyclic beta-diketone for cytotoxic and antiviral evaluation” (2009)
